Assay type in all cases: cell-based
Assay [1] deals with T1, Retinoic acid receptor RXR-alpha (Homo sapiens, UniProt P19793).
T1 sequence (P19793 whole entry): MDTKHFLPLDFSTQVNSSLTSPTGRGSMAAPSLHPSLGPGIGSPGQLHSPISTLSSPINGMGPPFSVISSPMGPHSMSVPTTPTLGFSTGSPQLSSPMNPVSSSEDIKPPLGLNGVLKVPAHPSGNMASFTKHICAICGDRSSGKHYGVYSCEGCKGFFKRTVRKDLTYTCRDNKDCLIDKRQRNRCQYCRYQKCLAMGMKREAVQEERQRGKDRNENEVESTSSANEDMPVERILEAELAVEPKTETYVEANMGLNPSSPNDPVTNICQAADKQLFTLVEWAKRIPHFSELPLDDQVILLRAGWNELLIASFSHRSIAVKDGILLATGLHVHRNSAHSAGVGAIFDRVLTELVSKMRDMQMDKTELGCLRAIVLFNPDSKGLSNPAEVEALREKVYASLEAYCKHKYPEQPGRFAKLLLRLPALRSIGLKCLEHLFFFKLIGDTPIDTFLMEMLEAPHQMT
Briefly: Agonist activity at Gal4-LBD fused RXRalpha (unknown origin) expressed in HEK293T cells after 14 to 16 hrs by dual-Glo luciferase assay. The procedure, abridged:
(§1)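 Gal4-hybrid RXRα/β/γ reporter gene assays in HEK293T cells. Fold activation is the maximal fold activation versus 0.1% DMSO.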

The target of assay [2] is T2, Retinoic acid receptor RXR-gamma (Homo sapiens) (UniProt P48443).
T2 sequence (whole entry): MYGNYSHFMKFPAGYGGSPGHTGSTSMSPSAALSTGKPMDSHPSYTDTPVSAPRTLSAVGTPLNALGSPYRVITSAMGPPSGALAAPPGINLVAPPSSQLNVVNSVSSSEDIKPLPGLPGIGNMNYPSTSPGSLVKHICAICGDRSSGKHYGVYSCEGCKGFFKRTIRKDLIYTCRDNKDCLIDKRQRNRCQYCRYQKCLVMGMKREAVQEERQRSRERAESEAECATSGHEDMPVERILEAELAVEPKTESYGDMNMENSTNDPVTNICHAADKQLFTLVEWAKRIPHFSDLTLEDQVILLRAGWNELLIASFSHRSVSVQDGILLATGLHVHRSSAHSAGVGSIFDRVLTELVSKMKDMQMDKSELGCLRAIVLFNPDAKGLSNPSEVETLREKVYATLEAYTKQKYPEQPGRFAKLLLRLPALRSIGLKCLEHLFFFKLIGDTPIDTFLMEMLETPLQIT
Briefly: Agonist activity at Gal4-LBD fused RXRgamma (unknown origin) expressed in HEK293T cells at 20 uM after 14 to 16 hrs by dual-Glo luciferase assay.

Assay [3] concerns the target T3, Retinoic acid receptor gamma (Homo sapiens) (UniProt P13631).
T3 sequence (whole entry): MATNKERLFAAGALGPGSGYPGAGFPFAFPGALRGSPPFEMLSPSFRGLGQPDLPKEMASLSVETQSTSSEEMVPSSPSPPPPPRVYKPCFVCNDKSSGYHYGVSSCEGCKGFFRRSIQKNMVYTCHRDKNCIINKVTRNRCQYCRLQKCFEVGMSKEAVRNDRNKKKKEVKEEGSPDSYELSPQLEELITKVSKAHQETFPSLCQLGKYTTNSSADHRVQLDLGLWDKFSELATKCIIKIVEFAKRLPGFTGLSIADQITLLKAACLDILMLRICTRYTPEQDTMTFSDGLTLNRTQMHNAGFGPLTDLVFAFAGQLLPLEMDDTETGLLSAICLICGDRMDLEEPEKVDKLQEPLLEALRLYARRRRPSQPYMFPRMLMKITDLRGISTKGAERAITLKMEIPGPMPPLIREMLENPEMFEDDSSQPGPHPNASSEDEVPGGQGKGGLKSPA
Briefly: Agonist activity at Gal4-LBD fused RARgamma (unknown origin) expressed in HEK293T cells after at 20 uM 14 to 16 hrs by dual-Glo luciferase assay. The procedure, abridged: (§2)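 Gal4-hybrid reporter gene selectivity panel of related nuclear receptors (PPARα/β/γ, RARα/β/γ) in HEK293T cells. Activity is read as mean fold activation versus 0.1% DMSO vehicle, n ≥ 2.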

Assay [4] concerns the target T4, Retinoic acid receptor beta (Homo sapiens) (UniProt P10826).
T4 sequence (whole entry): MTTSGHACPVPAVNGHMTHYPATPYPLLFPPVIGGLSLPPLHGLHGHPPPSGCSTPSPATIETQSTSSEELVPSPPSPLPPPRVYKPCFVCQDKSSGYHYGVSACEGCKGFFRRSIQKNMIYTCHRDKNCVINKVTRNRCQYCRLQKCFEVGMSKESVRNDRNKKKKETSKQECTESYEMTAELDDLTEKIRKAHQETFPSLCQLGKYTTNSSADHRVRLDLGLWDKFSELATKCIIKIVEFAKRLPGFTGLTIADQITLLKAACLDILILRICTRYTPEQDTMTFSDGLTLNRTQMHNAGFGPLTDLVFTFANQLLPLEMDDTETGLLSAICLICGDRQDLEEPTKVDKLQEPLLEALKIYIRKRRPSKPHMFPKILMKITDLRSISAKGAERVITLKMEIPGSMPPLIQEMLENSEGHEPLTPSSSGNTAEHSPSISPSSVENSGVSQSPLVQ
The experiment in a line: Agonist activity at Gal4-LBD fused RARbeta (unknown origin) expressed in HEK293T cells at 10 uM after 14 to 16 hrs by dual-Glo luciferase assay. A digest of the protocol: as §2

Assay [5] is filed under the species Homo sapiens. The experiment in a line: Agonist activity at full-length human PPARgamma/RXR expressed in HEK293T cells at 10 uM after 14 to 16 hrs by dual-glo luciferase reporter gene assay relative to untreated control. The procedure, abridged: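 RXR:PPARγ heterodimer reporter assay in HEK293T cells with test compound alone. Mean relative activation is taken versus 0.1% DMSO, from three independent experiments each run in duplicate.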
A general note: Reporter assays use an easily measured gene product as a stand-in for the process of interest.

Assay [6] deals with T5, Retinoic acid receptor RXR-gamma (Homo sapiens, UniProt P48443).
T5 sequence (P48443 whole entry): T2 sequence (whole entry)
The experiment in a line: Agonist activity at Gal4-LBD fused RXRgamma (unknown origin) expressed in HEK293T cells after 14 to 16 hrs by dual-Glo luciferase assay. A digest of the protocol:
as §1

In assay [7] the target is T6, Peroxisome proliferator-activated receptor alpha (Homo sapiens) (UniProt Q07869).
T6 sequence (whole entry): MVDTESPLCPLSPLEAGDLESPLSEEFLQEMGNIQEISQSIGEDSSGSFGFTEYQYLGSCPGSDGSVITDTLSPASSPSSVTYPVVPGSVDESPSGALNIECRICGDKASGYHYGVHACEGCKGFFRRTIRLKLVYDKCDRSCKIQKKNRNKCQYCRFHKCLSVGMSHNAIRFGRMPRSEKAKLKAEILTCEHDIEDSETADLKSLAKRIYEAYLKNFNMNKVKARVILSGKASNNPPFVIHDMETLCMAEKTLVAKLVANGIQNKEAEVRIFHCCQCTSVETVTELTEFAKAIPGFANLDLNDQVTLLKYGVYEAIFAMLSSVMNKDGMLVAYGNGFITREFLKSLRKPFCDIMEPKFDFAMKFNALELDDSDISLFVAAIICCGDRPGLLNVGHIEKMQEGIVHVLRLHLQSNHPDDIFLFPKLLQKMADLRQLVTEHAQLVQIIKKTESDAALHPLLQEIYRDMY
Briefly: Agonist activity at Gal4-LBD fused PPARalpha (unknown origin) expressed in HEK293T cells at 10 uM after 14 to 16 hrs by dual-Glo luciferase assay. A digest of the protocol:
as §2

Our source for the EC50 and Activity values is ChEMBL document CHEMBL4304816, “A Novel Biphenyl-based Chemotype of Retinoid X Receptor Ligands Enables Subtype and Heterodimer Preferences” (ACS Med Chem Lett, 2019).

In general, EC50 refers to the midpoint of the concentration-response curve. Low readings indicate greater potency, high ones weaker potency.

Calls of active or inactive are those of the source. No cut-off for these calls is given here.

Regarding `Cc1cc(-c2ccc(C(=O)O)cc2)cc(C(C)(C)C)c1`, the 50% effective concentration (EC50) in assay [1] amounted to 8 µM. Also, the outcome in assay [2] was inactive. Further, in assay [3], the result was Active.
Take `Cc1cc(-c2cc(C(F)(F)F)cc(C(F)(F)F)c2)ccc1CC(=O)O`: the half-maximal effective concentration (EC50) turned out to be 0.21 µM in assay [1] and 1 µM in assay [6]. In addition, the result in assay [4] and in assay [7] was Active. For the same molecule, the Activity in assay [5] is 139%.
For the molecule `Cc1cc(-c2cc(C(C)(C)C)cc(C(C)(C)C)c2)ccc1C(=O)O`, the outcome in assay [4] and in assay [7] was Active.
